Assay outcomes as filed in PubChem BioAssay.
Most compounds without a hit are left out; they make up all but 2.9% or so of the library.
Insulin prom up = MIN6 insulin promoter up-regulation; MIN6 insulin promoter-GFP reporter, high-content imaging; active compounds read high; z-score at 5 µM; 190,000 tested, 0.3% active; AID 1625;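 active means z-score above 3 at 5 µM with at least 500 cells counted in the well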
MT stabilize HCS = microtubule stabilization, imaging screen. % tubulin-high responders, % at 10 µM. 200,000 tested, 0.83% active. HeLa tubulin immunostaining HCS, 24 h; share of cells brighter than vehicle mean+2SD;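 active means plate Z-score above 3 for both tubulin-high and condensed-nucleus cell shares, with cell loss under 80%, at 10 µM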;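 further: anti alpha tubulin signal scored within the nucleus-defined area of each cell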
Wee1 degr inh = blocks degradation of human Wee1 kinase; 220,000 tested, 1.2% active; reporter increase, % at 5 µM; HeLa Luc-Wee1K328M stability, luciferase luminescence; 100% = proteasome inhibitor MG132 effect; P30291;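 active means activation above the mean of all tested compounds plus 3 SD, set per screening run, cut at about 8.8% in these data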;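 further: cells exposed to compound for 20 h before luminescence read; 0% = DMSO alone and 100% = MG132 at 30 µM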
Target sequence (P30291 whole entry K328M): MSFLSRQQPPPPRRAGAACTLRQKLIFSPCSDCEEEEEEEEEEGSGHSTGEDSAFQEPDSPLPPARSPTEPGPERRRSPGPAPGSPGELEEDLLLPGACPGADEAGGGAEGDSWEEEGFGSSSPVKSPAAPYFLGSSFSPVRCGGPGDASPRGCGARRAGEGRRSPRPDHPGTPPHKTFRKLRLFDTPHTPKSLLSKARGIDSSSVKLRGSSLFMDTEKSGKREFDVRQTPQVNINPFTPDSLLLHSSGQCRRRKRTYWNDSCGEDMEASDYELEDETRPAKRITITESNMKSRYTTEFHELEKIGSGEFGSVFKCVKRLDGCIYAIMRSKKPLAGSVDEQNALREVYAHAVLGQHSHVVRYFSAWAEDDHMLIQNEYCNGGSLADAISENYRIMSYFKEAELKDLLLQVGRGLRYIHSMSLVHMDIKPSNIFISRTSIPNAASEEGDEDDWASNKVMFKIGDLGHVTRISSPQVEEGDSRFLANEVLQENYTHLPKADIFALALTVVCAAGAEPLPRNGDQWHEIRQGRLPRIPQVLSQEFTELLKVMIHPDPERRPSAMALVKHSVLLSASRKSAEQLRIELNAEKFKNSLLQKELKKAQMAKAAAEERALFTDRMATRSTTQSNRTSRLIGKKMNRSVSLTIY
Autophagy HCS = autophagy modulation, high-content screen; MEF GFP-LC3 puncta imaging; test concentration mostly 10 µM; calls only at 10 µM (by protocol); 190,000 tested, 0.98% active;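 active means percentage of spot-positive cells more than 3 SD above its plate mean, without a fluorescence outlier flag or 80% toxicity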;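 further: spot-positive cell cutoff set from DMSO-treated cells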
b-catenin transl = modulators of beta-catenin nuclear translocation; HeLa beta-catenin nuclear translocation, immunofluorescence imaging; nuclear translocation activity, % at 5 µM; 190,000 tested, 0.3% active;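 active means nuclear translocation activity above 50% at 5 µM, with a well cell count of 50 or more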;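 further: per-cell ratio of nuclear to cytoplasmic median beta-catenin stain intensity; plate controls were DMSO negative control for no effect and GSK-3 inhibitor IX positive control for full effect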
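Test system: human HeLa cells, native beta-catenin. Compound dosing: 5 µM primary single dose, 0.1% DMSO, 0.02–20 µM confirmation series. Incubation: compound exposure 24 h at 37°C. Detection: beta-catenin immunostaining with DAPI counterstain, 20x imaging, 6 fields/well. Read-out basis: Nuclear/cytoplasmic beta-catenin signal ratio, % activation.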
Starred values were filed as active, the others as inactive; i = inactive; ? = inconclusive; / = no result shown; + = active, no number.

SMILES	Insulin prom up	MT stabilize HCS	Wee1 degr inh	Autophagy HCS	b-catenin transl
Cc1ccccc1Cn1cc(NC(=O)c2cc(C3CC3)on2)cn1	-0.68	/	1	/	-1
COc1ccc(-c2cn3cc(C)ccc3n2)cc1F	/	2	1	i	1
Cc1cc(C(N)=O)nn1-c1c(Cl)cc(Cl)cc1Cl	0.66	/	-2	/	-6
COc1ccc(CCNc2c(C)c(C)nc3ncnn23)cc1	?	30*	2	i	15
CSc1nc(-c2ccco2)nn1C(=O)Cc1ccccc1	0.26	3	-2	+	3
COCCNC(=O)[C@H](C)[C@H]1C[C@]1(C)[C@H](NC(=O)OCc1ccccc1)c1ccccc1	0.01	7	9.1*	i	-1
COc1ccc(-c2csc3nc(C(C)C)oc(=O)c23)cc1OC	0.28	6	1	i	1
CCCc1ccc(-c2cc(NC(=O)CSc3nnc(N)s3)n(-c3ccccc3)n2)cc1	0.69	5	10*	i	5
Cc1ccc2nc(C(O)C(O)c3nc4ccc(C)cc4[nH]3)[nH]c2c1 (stereo not given)	0.44	3	-1	i	-4
Cc1cc(=O)c2cc3nc(-c4cccnc4)oc3c(Br)c2o1	0.05	/	-1	/	-3
O=C(NCC1(c2ccccc2)CCOCC1)c1cccs1	-0.28	3	-1	i	1
CN1CCC(N(C)C(=O)c2cc(=O)c3ccccc3o2)CC1	0.35	3	1	i	-8
O=C(OC(C(=O)Nc1cccc(C(F)(F)F)c1)c1ccccc1)C1CCCCC1 (stereo not given)	0.2	2	1	i	2
Cc1cc(C)cc(C(=O)OCC(=O)NCc2cccs2)c1	0.27	2	3	i	-2
COc1ccc(C2C(C(=O)N3CCOCC3)CCC(=O)N2c2ccc(OC)cc2)cc1 (stereo not given)	3.7*	3	2	i	0
CCN(CC)C(=O)CC(c1ccc(F)cc1)c1ccc(OC(C)C)cc1 (stereo not given)	-0.36	3	-2	i	-2
COc1ccc(-c2ccc(S(=O)(=O)NCC3CCCO3)cc2)cc1 (stereo not given)	0.08	3	1	i	/
CCn1c2ccccc2c2cc(/C=N/n3c(C)nnc3C)ccc21	0.54	3	-3	i	22
c1ccc(-n2cnc3cc(NCc4cccs4)ccc32)cc1	-0.23	41*	-2	i	8
CCOc1cc(C=O)cc(Cl)c1OCC(N)=O	0.78	1	6	i	0
N#Cc1c(NC(=O)CSc2nnc(-c3ccco3)n2-c2ccccc2)sc2c1CCC2	-0.27	3	-1	i	-1
COc1ccc(-c2c(C#N)c(N)nc3sc(C(=O)c4ccc(C)cc4)c(N)c23)cc1	0.19	3	-1	+	1
CCOC(=O)Nc1ccc(S(=O)(=O)N2CCC(C)CC2)cc1	-0.1	18*	2	i	3
Cc1ccc(SCc2cc(-c3ccc(Cl)cc3)no2)cc1	3.1*	1	0	i	1
COc1ccc(-c2nc3scc(-c4ccc(OC)c(OC)c4)c3c(=O)o2)cc1	-1.2	4	-1	+	/
SMILES	Insulin prom up	MT stabilize HCS	Wee1 degr inh	Autophagy HCS	b-catenin transl
C/C(=N\NC(=S)Nc1ccc(F)cc1)c1ccc2c(c1)OCCO2	-0.33	22*	2	i	/
Cc1nn(Cc2ccccc2Cl)c(Cl)c1C(=O)NCCc1ccccc1	0.87	3	10*	i	-1
Cc1cc(C)c2c(N)c(C(=O)c3ccc(Cl)cc3)sc2n1	-1.1	4	1	i	-1
Cc1cc(N2CCN(c3ccccc3)CC2)nc(-c2ccccc2)n1	-1.4	2	-3	i	-2
Clc1cccc(Cl)c1COc1ccccc1CNn1cnnc1	/	22*	4	i	3
O=C(O)c1csc(N/N=C/c2ccc(Br)cc2)n1	/	2	7	+	-5
Cc1ccc(Nc2c(F)c(F)c(F)c(F)c2C(=O)O)cc1	0.26	1	13*	i	-1
Cc1sc(NC(=O)CN(Cc2ccc(F)cc2)C(=O)C(C)(C)C)c(C(N)=O)c1C	0.04	3	-2	i	-4
Cc1ccccc1C(=O)Nc1ccc(N2CCCC2)cc1	-0.61	2	10*	i	-1
Cc1ccc(NC(=S)N/N=C/c2c(Cl)cccc2Cl)c(C)c1	-1	13*	1	i	99*
COCCCn1c(N)c(-c2nc3ccccc3n2C)c2nc3ccccc3nc21	0.41	2	-4	i	-4
CCOc1ccc(NC2=NCC(=O)N2Cc2cccs2)cc1	4.8*	2	-1	i	-1
NC(=O)c1nnn(-c2nonc2N)c1-c1ccc([N+](=O)[O-])cc1	0.27	2	0	i	0
O=C(CSc1nc2ccccc2s1)NC1CCS(=O)(=O)C1 (stereo not given)	-0.51	1	11*	i	0
Cc1cccc(C(=O)Nc2sc3c(c2C#N)CCCCC3)c1	-0.11	3	1	i	-1
COc1ccc(C2C(C#N)=C(N)Oc3c2ccc2cccnc32)cc1OC (stereo not given)	0.38	16*	5	i	61*
CC(=O)Nc1nnc(-c2ccc(Cl)s2)o1	1.1	2	0	i	2
Cc1cccc(Nc2c3c(nc4ncnn24)CCC3)c1	-0.54	4	0	i	1
COc1ccc(CNc2ccc(Br)cc2)cc1	0.01	1	10*	i	-1
CCc1ccc2oc(-c3cc(N)ccc3O)nc2c1	0.65	3	9.5*	i	13
CCCCCCOc1ccc(NC(=O)CC2C(=O)N(CC)C(=S)N2Cc2ccco2)cc1 (stereo not given)	-1.3	4	5	i	0
Cc1cc(NC(=O)c2c(C)noc2C)no1	1.2	/	1	/	-2
COc1ccccc1N1CCN(c2nc(C)nc3c2oc2ccccc23)CC1	0.7	20*	0	i	81*
O=C(Cn1c2ccccc2c(=O)c2ccccc21)Nc1cccc(F)c1	-0.06	6	-5	i	0
CC(C)N(CCO)C(=O)C(c1ccccc1)c1ccccc1	1.1	1	11*	i	0
O=[N+]([O-])c1ccc(N2CCN(S(=O)(=O)c3ccc(Cl)cc3)CC2)cc1NCC1CCCO1 (stereo not given)	0.49	2	-2	+	-2
Cc1nc(-c2cn[nH]c2-c2ccc(O)cc2O)cs1	-0.13	3	9.0*	i	-5
CCOC(=O)CN1C(=O)C(CC)Oc2ccccc21 (stereo not given)	-1.1	6	17*	i	0
